# High-throughput results: PubChem, several laboratories
# VLA-4 inh: inhibition in a human VLA-4 binding assay; P13612; VLA-4 expressing cells, ligand binding flow cytometry; 330,000 compounds, 0.2% hits; inhibition, % (about 7 µM as worked out from the volumes in the protocol); in the data active = inhibition above about 50%
# Platelet DG rel: modulates dense granule release in human platelets; human platelet-rich plasma, SFLLRN dense granule ATP release, luminescence; inhibition, %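 (compounds screened at 7.5 µM in platelet-rich plasma)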; 300,000 compounds, 0.22% hits; AID 1663;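 active = mean replicate score, as percent of positive control, at or above 50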
# TAAR1 antagonist: human TAAR1 antagonism; inhibition, % at 3 µM; AID 624466; 360,000 compounds, 1.5% hits; CHO RD-HGA16 TAAR1, Fluo-8 calcium fluorescence, antagonist;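 active = inhibition above a per-plate cutoff, the mean inhibition of test compounds on that plate plus 3 SD, cut at about 49% in these data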;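 also: 0% = DMSO plus EC80 beta-PEA response and 100% = DMSO alone without agonist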
# Target sequence (Q96RJ0 whole entry, looked up): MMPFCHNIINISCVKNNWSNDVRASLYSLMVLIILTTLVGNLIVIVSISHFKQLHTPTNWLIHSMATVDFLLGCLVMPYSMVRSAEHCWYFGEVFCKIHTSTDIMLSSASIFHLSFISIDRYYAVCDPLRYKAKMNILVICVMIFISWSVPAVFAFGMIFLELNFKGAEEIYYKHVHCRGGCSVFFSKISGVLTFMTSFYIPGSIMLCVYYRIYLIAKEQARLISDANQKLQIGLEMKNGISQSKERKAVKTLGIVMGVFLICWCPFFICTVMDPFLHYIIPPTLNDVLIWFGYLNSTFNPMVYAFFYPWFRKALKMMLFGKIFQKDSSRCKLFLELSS
#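 System: RD-HGA16 CHO cells with stable hTAAR1 and Gα16 | Probe or stimulus: EC80 β-phenethylamine stimulus | Dosing: 3 µM, single point | Times: Dye loading 75 min at 37 °C, then 30 min room temperature | Measured by: Fluo-8 calcium-sensitive fluorescence | Read-out basis: % inhibition of agonist calcium response | Replicates: n of 1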
# TAAR1 ag: agonists of human TAAR1 | Q96RJ0 | CHO RD-HGA16 TAAR1, Fluo-8 calcium fluorescence; vehicle wells 0%, saturating PEA agonist 100% | activation, % at 3 µM | 360,000 compounds, 0.99% hits;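 active = activation above the mean activation of all test compounds in the run plus 3 SD, cut at about 38% in these data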
#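 Test system: RD-HGA16 (CHO) cells co-expressing Gα16 and hTAAR1; dosing: one-point dosing at 3 µM (nominal); timing: 17-24 h seeding, 75 min 37 °C dye, 30 min RT; signal: kinetic Fluo-8 calcium fluorescence; read-out basis: % activation relative to PEA EC100 response; controls: DMSO and PEA EC100; replicates: n 1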
# Rce1 inhib: blocks yeast Ras-converting enzyme; Q03530; yeast membranes, quenched prenylated peptide cleavage fluorescence; calls only; 290,000 compounds, 0.27% hits; AID 2563;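 active = fall in fluorescence gain of 50% or more versus controls, with final raw signal at or below 3038400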;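 also: plate controls were neutral control wells for no effect and wells lacking membranes for full effect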
# Target sequence (Q03530 whole entry, looked up): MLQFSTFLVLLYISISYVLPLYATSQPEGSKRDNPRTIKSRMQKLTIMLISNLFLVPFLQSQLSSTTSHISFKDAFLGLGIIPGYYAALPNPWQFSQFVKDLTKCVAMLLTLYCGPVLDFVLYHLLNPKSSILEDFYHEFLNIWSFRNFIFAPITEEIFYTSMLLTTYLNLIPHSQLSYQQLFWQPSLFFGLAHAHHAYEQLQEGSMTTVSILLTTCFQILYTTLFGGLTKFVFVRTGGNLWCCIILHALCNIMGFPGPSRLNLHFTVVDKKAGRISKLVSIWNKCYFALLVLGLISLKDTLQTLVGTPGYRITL
# TAAR1 ag conf: confirmation of human TAAR1 agonists; shares compounds with TAAR1 ag; CHO RD-HGA16 TAAR1, Fluo-8 calcium fluorescence; scaled: DMSO 0%, maximal phenethylamine 100%; activation, % at 3 µM; 2,400 compounds, 82% hits;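 active = activation above a cutoff set at the run's mean compound activation plus 3 SD, cut at about 39% in these data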
# Ga16 nonsel ag: nonselective agonist in parental cells, TAAR1 agonist counter-screen; activation, % at 3 µM; 2,400 compounds, 50% hits; AID 651787; shares compounds with TAAR1 ag; CHO-Ga16 parental, Fluo-8 calcium fluorescence; normalized to maximal ATP response, DMSO zero;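 active = activation above the run cutoff, the mean activation over all tested wells plus 3 SD, cut at about 12% in these data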;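 also: 0% = DMSO wells and 100% = maximal ATP response on the peak over basal ratio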
# TAAR1 desens: counter-screen for human TAAR1 agonists: agonists that desensitize TAAR1. shares compounds with TAAR1 ag. CHO RD-HGA16 hTAAR1, Fluo-8 calcium, beta-PEA response inhibition. inhibition, % at 3 µM. 2,400 compounds, 46% hits. AID 651951;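 active = inhibition above the run cutoff, the mean inhibition of all test compounds plus 3 SD, cut at about 49% in these data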;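 also: beta-PEA stimulus applied at its EC80; loss of beta-PEA calcium signal after compound pretreatment read as receptor desensitization; 0% = DMSO with beta-PEA at EC80 and 100% = DMSO alone without agonist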
# Ga16 antag count: counter-screen for TAAR1 agonists: nonselective Ga16 antagonists; inhibition, % at 3 µM; CHO-Ga16 ATP-induced calcium, Fluo-8 fluorescence; shares compounds with TAAR1 ag; 2,400 compounds, 39% hits;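 active = inhibition above the plate's mean compound inhibition plus 3 SD, computed per plate, cut at about 22% in these data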;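 also: 0% = EC80 ATP with DMSO and 100% = DMSO wells without ATP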
# An asterisk follows results filed as active; i = inactive; nt = not tested or not shown. Only some compounds are listed: those with a hit (about 2.6% of all), similar ones and a draw of the others.
SMILES,VLA-4 inh,Platelet DG rel,TAAR1 antagonist,TAAR1 ag,Rce1 inhib,TAAR1 ag conf,Ga16 nonsel ag,TAAR1 desens,Ga16 antag count
O=C1C(Cl)=C(NCCc2ccccc2)C(=O)c2ccccc21,nt,nt,67*,79*,nt,107*,14*,96*,28*
Cc1cc(C)c2c(=O)n(CC(=O)Nc3cccc(Cl)c3C)sc2n1,6,3,86*,103*,i,96*,72*,89*,75*
O=C1/C(=C\c2cccc(O)c2O)SC(=S)N1Cc1ccccc1,0,-4,-17,50*,i,21,18*,22,29*
Cc1ccc(N=Nc2ccc(O)c3ncccc23)cc1,22,-2,82*,63*,i,5,4,48,51*
C=CCc1ccccc1OCCNCc1ccccc1,1,7,-13,17,i,nt,nt,nt,nt
O[C@@H]([C@H](O)[C@H](O)CBr)[C@H](O)CBr,4,-3,-18,1,i,nt,nt,nt,nt
COCCC(=O)N1CCC(Oc2ccc(C(=O)NCCc3cn[nH]c3)cc2)CC1,12,6,-18,0,i,nt,nt,nt,nt
O=C(CC1C(=O)NCCN1CCCc1ccccc1)NCCc1ccccc1F (stereo not drawn),1,-5,44,75*,i,93*,1,72*,0
CCOc1ccc(S(=O)(=O)NCCC(=O)N(C)CC(=O)Nc2ccc(N3CCOCC3)cc2)cc1,0,0,-2,1,i,nt,nt,nt,nt
COC(=O)C1=C(C)N(Cc2cccc(C(F)(F)F)c2)C(=NCC2CC2)NC1c1ccccc1C(F)(F)F (stereo not drawn),nt,nt,15,9,nt,nt,nt,nt,nt
CC(C)(C)NC(=O)CN(C(=O)CNS(=O)(=O)c1ccc(Cl)cc1)c1ccc2c(c1)OCCO2,-6,-2,6,72*,i,100*,45*,25,8
Cc1ccc(OCC(=O)NNC(=S)NC(=O)C(C)(C)C)c(Br)c1,-1,13,106*,155*,i,132*,109*,98*,72*
O=C(COC(=O)c1ccc2ccccc2c1O)NCc1ccccc1,0,nt,3,-1,nt,nt,nt,nt,nt
CC(C)(C)S(=O)(=O)N1C[C@@H]2C(=CC[C@H]3C(=O)N(c4ccccc4)C(=O)[C@@H]23)[C@@H]1CCO,nt,nt,2,1,nt,nt,nt,nt,nt
CC(C)c1c(C(=O)N/N=C/c2ccoc2)nnn1-c1nonc1N,-1,10,-5,65*,i,24,32*,18,7
COC(=O)c1c(NC(=O)COC(=O)CNC(=O)c2cccc(OC(F)F)c2)sc(C)c1C,nt,nt,-18,0,nt,nt,nt,nt,nt
COc1ccc(NC(=S)N2CCOCC2)c(OC)c1,0,21,3,3,i,nt,nt,nt,nt
COC(=O)C1=C(C)N(Cc2cccc(C(F)(F)F)c2)C(=NCC2CC2)NC1c1ccc(F)cc1 (stereo not drawn),nt,nt,101*,96*,nt,101*,72*,94*,81*
CCCCCOc1ccc(Br)cc1CSC(=N)N,nt,1,93*,93*,i,106*,60*,102*,71*
O=[N+]([O-])c1ccc(O)c(N=Cc2sc3ccccc3c2O)c1,-230,0,8,12,i,nt,nt,nt,nt
O=C(CCCOc1ccccc1)NCCc1ccccc1,15,-2,nt,nt,nt,nt,2,nt,7
CC(=O)O[C@@H]1C[C@@]2(C)[C@@H](CC[C@H]2[C@@H](C)/C=C\CC(C)C)C2=C[C@@H](O)[C@@]3(O)C[C@@H](O)[C@H](O)C[C@]3(CO)[C@]21O,nt,nt,97*,116*,nt,29,16*,22,28*
Oc1ccc(C[C@H]2CNCCN2CCC23CC4CC(CC(C4)C2)C3)cc1,0,-1,-13,36,i,nt,nt,nt,nt
COc1cc(C(=O)NC(=S)NNC(=O)[C@H]2C[C@@H]2c2ccccc2)cc(OC)c1OC,17,2,-7,74*,i,37,43*,24,14
Cc1ccc(NS(=O)(=O)c2ccc(C(=O)NCc3ccccn3)cc2)cc1,1,-35,48,96*,i,110*,60*,54*,31*
SMILES,VLA-4 inh,Platelet DG rel,TAAR1 antagonist,TAAR1 ag,Rce1 inhib,TAAR1 ag conf,Ga16 nonsel ag,TAAR1 desens,Ga16 antag count
CN1CCN(c2ccc(NC(=O)CSc3ccccc3)cc2F)CC1,24,0,43,57*,i,71*,6,43,4
CC(C)[C@H](NS(=O)(=O)c1ccc(F)cc1F)C(=O)N1CCC[C@H]1C(=O)NCCc1ccccc1Cl,nt,nt,64*,49*,nt,76*,1,86*,11
CCC1C(=O)C[C@H]2CCN3C(=O)CCCC1C23 (stereo partly drawn),nt,nt,-8,4,nt,nt,nt,nt,nt
COc1ccc(OC)c(N(CC(=O)NCCc2ccc(OC)c(OC)c2)S(=O)(=O)c2ccccc2)c1,-3,-7,23,7,i,nt,nt,nt,nt
COc1ccc(-c2cc(C(=O)N3CCc4ccccc4C3)no2)cc1OC,-6,-3,1,14,i,nt,nt,nt,nt
OC(COc1c(F)cc(Br)cc1F)CN1CCc2ccccc2C1 (stereo not drawn),5,1,11,55*,i,66*,0,17,10
CCOC(=O)c1ccc(C(=S)N2CCCC2)cc1,nt,-2,3,-1,i,nt,nt,nt,nt
Cc1cc(F)ccc1NC(=O)CCc1ccc(S(=O)(=O)N2CCOCC2)cc1,10,nt,-8,7,nt,nt,nt,nt,nt
O=c1c2nnn(-c3ccc(Br)cc3)c2ncn1Cc1ccccn1,7,-1,-23,1,i,nt,nt,nt,nt
CCN(CC)CCN(C(=O)c1ccc(S(=O)(=O)N2CCCCC2)cc1)c1nc2cc3c(cc2s1)OCO3,0,16,nt,nt,i,nt,nt,nt,nt
Cc1nn(CCC(N)=O)c2nc(-c3cccs3)cc(C(F)(F)F)c12,-4,2,-7,3,i,nt,nt,nt,nt
CC(=O)c1ccc(NC(=O)CN2CCCCCC2)cc1,13,-9,0,2,i,nt,nt,nt,nt
NS(=O)(=O)c1ccc(CCNC(=O)C2CCC(CNS(=O)(=O)c3ccc(Br)s3)CC2)cc1 (stereo not drawn),-7,0,72*,53*,i,41*,1,59*,7
Cc1ccc(OCC(=O)NNC(=S)NC(=O)C2CC2)c(C)c1,-3,nt,14,49*,i,48*,50*,36,39*
O=C(COC(=O)c1cc2ccccc2cc1O)Nc1cccnc1Cl,-5,-5,31,48*,i,21,11,28,18
COc1ccc(CCNC(=O)c2ccccc2)cc1,6,-15,-10,2,i,nt,nt,nt,nt
Cc1ccc(S(=O)(=O)N(CC(=O)NCC2CCCO2)C2CCCCC2)cc1 (stereo not drawn),18,1,-19,-1,i,nt,nt,nt,nt
